In ChEMBL document CHEMBL3608239, “Identification and optimisation of a 4',5-bisthiazole series of selective phosphatidylinositol-3 kinase alpha inhibitors” (Bioorg Med Chem Lett, 2015):

Assays:
[1] = Permeability of the compound from apical to basolateral side in human Caco2 cells; assay type: ADME, cell-based; conditions: Caco-2, read-out: permeability
[2] = Permeability of the compound from basolateral to apical side in human Caco2 cells; assay type: ADME, cell-based; conditions: Caco-2, read-out: permeability
[3] = Plasma concentration in athymic nude mouse at 10 mg/kg, iv after 2 hrs; assay type: ADME, organism-based
Method in brief: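 Female athymic nude mice, conscious, with free access to food, given a bolus intravenous dose of 10 mg kg-1. Plasma levels measured 1 and 2 h after dosing.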

Rattus norvegicus = test: Volume of distribution in Sprague-Dawley rat at 3 mg/kg, po; assay type: ADME, organism-based; conditions: in vivo
Method in brief: (§1)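 Female Sprague-Dawley rats, conscious, permanently cannulated, with free access to food. Dosed 1.0 mg kg-1 intravenously or 3.0 mg kg-1 orally as a suspension. Blood levels followed from 5 min to 48 h after dosing.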

[4] = Oral bioavailability in Sprague-Dawley rat at 3 mg/kg; assay type: ADME, organism-based; conditions: in vivo; method in brief: as §1

| Papp A→B [1] | Papp B→A [2] | concentration at 2 h [3] | Vd (Rattus norvegicus) | bioavailability [4] | SMILES |
| --- | --- | --- | --- | --- | --- |
| 1.4 ×10⁻⁶ cm/s | 7.7 ×10⁻⁶ cm/s | – | – | – | Cc1nc(NC(=O)N2CCC[C@H]2C(N)=O)sc1-c1ccc(S(C)(=O)=O)c(F)c1 |
| 14.5 ×10⁻⁶ cm/s | 17.4 ×10⁻⁶ cm/s | < 50 nM | – | – | Cc1nc(NC(=O)N2CCC[C@@]2(C)C(N)=O)sc1-c1csc(C(C)(C)C)n1 |
| 11.1 ×10⁻⁶ cm/s | 17.4 ×10⁻⁶ cm/s | – | – | – | Cc1nc(NC(=O)N2CC[C@H](C)[C@H]2C(N)=O)sc1-c1csc(C(C)(C)C)n1 |
| 0.9 ×10⁻⁶ cm/s | 12.4 ×10⁻⁶ cm/s | – | – | – | Cc1nc(NC(=O)N2CC[C@H](O)[C@H]2C(N)=O)sc1-c1csc(C(C)(C)C)n1 |
| 5.5 ×10⁻⁶ cm/s | 20.7 ×10⁻⁶ cm/s | – | – | – | Cc1nc(NC(=O)N2C[C@H](F)C[C@H]2C(N)=O)sc1-c1csc(C(C)(C)C)n1 |
| 0.7 ×10⁻⁶ cm/s | 8.4 ×10⁻⁶ cm/s | – | – | – | Cc1nc(NC(=O)N2C[C@H](O)C[C@H]2C(N)=O)sc1-c1csc(C(C)(C)C)n1 |
| 1.2 ×10⁻⁶ cm/s | 20.8 ×10⁻⁶ cm/s | – | – | – | Cc1nc(NC(=O)N2C[C@@H](O)C[C@H]2C(N)=O)sc1-c1csc(C(C)(C)C)n1 |
| – | – | – | 3.3 L/kg | 59% | Cc1nc(NC(=O)N2C[C@H](N(C)C)C[C@H]2C(N)=O)sc1-c1csc(C2(C)CC2)n1 |
